For assay [1], the target named is T1, human MCM•cob(II)alamin (Homo sapiens, UniProt P22033).
T1 sequence (P22033 33-750): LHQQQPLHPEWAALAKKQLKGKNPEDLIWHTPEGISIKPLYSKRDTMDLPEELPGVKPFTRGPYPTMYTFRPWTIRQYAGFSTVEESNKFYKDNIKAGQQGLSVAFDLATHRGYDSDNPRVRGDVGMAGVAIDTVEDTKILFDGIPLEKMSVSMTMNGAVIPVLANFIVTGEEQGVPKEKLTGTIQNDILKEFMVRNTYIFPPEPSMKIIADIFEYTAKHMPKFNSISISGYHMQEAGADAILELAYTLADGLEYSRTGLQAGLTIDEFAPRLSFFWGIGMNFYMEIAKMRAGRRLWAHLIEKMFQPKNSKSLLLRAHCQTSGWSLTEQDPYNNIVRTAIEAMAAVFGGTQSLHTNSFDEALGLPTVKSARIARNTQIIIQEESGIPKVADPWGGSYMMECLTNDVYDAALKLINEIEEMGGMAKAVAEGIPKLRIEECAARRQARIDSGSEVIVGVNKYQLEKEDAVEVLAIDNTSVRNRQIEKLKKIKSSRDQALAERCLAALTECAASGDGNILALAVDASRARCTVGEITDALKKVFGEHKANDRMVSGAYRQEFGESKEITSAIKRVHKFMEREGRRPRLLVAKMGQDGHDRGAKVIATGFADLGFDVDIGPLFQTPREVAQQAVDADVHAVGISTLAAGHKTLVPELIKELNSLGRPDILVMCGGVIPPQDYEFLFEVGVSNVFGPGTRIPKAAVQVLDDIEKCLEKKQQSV
Put plainly: Metabolite binding to MCM•cob. In a few lines:
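Cob(II)alamin was made by photolysis of 1.2 mM AdoCbl (stock) in anaerobic water and quantified with ε474 9.2 cm⁻¹ mM⁻¹. Work was done in an anaerobic chamber (<0.2 ppm O₂) with 40 µM cob(II)alamin and 20 µM MCM dimer in Buffer A at 20 °C. For the screen, metabolites were added at 5 mM and spectra recorded after 15 min. For Kd, metabolite was titrated, A460 read after 10 min, and data fitted to a quadratic binding equation.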

For another assay, the target named is T2, human MCM, CblA and ATR (Homo sapiens, UniProt P22033).
T2 sequence (P22033 33-750): T1 sequence (P22033 33-750)
Kind of assay: CblA-dependent cob. Format: biochemical. As to conditions: cob(II)alamin transfer MCM to ATR, anaerobic, 25 °C, 5 mM ADP or 0.5 mM M-CoA. The method in brief:
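Recombinant human MCM, CblA and ATR expressed in E. coli. Metabolite (ADP or M-CoA) was added to the MCM solution. A464 was followed for 20 min; transfer extent came from Δε464 5.6 cm⁻¹ mM⁻¹, and kobs from a single-exponential fit.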

The target of assay [2] is T3, Mycobacterium tuberculosis MCM (Mycobacterium tuberculosis, UniProt P9WJK5).
T3 sequence (P9WJK5 1-750): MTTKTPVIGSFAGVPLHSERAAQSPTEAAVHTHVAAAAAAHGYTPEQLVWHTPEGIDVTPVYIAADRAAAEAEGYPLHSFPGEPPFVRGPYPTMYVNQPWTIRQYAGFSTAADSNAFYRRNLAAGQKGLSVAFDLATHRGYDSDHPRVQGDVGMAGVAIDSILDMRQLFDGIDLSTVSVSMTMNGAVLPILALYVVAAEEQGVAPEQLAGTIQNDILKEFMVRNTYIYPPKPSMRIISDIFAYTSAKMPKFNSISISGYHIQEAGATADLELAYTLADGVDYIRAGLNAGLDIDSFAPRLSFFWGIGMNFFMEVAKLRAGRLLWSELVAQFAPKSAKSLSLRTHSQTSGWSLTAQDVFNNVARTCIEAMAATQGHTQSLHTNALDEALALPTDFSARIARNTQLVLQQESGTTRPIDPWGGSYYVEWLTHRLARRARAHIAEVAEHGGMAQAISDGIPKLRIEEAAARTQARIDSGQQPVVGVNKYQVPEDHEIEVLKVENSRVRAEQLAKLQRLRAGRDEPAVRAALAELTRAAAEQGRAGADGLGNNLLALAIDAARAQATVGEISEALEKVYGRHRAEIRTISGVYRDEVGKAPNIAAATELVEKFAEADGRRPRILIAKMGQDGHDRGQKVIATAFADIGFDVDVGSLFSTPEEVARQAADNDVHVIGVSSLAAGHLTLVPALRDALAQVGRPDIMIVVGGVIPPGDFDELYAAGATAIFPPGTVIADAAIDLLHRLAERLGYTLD
T3 sequence (P9WJK7 1-615 partner): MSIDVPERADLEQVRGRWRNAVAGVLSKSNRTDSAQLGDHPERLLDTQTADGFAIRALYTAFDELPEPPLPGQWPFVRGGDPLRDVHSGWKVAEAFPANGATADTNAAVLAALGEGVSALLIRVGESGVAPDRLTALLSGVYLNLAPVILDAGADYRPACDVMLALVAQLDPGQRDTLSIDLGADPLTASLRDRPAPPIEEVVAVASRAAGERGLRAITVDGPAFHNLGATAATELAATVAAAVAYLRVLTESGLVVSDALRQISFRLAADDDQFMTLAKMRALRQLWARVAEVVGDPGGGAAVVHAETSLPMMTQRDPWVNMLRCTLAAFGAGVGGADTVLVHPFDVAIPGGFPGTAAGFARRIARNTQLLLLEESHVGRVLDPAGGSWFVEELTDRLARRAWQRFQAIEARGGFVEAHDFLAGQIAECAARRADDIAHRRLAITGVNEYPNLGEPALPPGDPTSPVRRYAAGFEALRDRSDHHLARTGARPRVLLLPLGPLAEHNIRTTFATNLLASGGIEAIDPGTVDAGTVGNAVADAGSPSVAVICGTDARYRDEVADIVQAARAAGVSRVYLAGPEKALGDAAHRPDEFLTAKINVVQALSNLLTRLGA
Put plainly: Kinetics of M. tuberculosis MCM•cob. As to conditions: in air. Format: biochemical.

The target of assay [3] is T1, human MCM•cob(II)alamin. Put plainly: Stopped-flow spectroscopy of ADP/ATP binding to MCM•cob. The method in brief: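 Anaerobic stopped-flow with diode-array detection was run at 25 °C. MCM•cob(II)alamin was preformed from 80 µM cob(II)alamin and 40 µM MCM dimer (stock) in Buffer A for 10 min, then rapidly mixed with 0.25–2.5 mM ADP or ATP. A460 traces were fitted to a single exponential for kobs. kon came from linear regression of kobs on metabolite concentration, and koff from titration Kd and kon.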

Another assay deals with T4, human ATR (Homo sapiens, UniProt Q96EY8).
T4 sequence (Q96EY8 33-250): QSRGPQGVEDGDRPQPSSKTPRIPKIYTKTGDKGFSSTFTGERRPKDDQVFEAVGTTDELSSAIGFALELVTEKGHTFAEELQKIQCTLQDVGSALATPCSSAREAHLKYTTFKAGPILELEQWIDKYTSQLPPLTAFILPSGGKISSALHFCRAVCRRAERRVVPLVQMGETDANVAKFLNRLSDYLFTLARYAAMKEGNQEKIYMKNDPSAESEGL
Put plainly: ATP-triggered release of AdoCbl from ATR into solution. Format: biochemical. Particulars: ATR•AdoCbl without PPPi, confirmed after separation with a 10 kDa cutoff filter.

The target of another assay is ATR. As to conditions: PPPi on ATR ternary product complex; ref [14]; cited from earlier work.
The target of a further assay is T5, human MCM (Homo sapiens, UniProt P22033).
T5 sequence (P22033 33-750): T1 sequence (P22033 33-750)
Put plainly: Kinetics of human MCM•cob. Format: biochemical. Particulars: absence of ligands, in air, 25 °C. The method in brief: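 The MCM•cob(II)alamin sample (40 µM cob(II)alamin, 20 µM MCM dimer) was prepared in anaerobic Buffer A at pH 7.5. Oxidation was started by twofold dilution with aerobic buffer. H₂OCbl formation was followed as the rise in absorbance at 350 nm versus time, giving kobs.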

As usually defined, the Kd is a measure of binding affinity in units of concentration.

With `C[C@H]1O[C@@H](n2cnc3c(N)ncnc32)[C@H](O)[C@@H]1O` [5′-dAdo, 5′-deoxyadenosine], the Kd at human MCM•cob(II)alamin [1] was 4.2 ± 2.1 µM.
With `Nc1ncnc2c1ncn2[C@@H]1O[C@H](COP(=O)(O)OP(=O)(O)O)[C@@H](O)[C@H]1O` [ADP, adenosine diphosphate], at human MCM, CblA and ATR, the “Rate of transfer (kobs)” value is 0.24 ± 0.01 min⁻¹. In addition, the “Effect on oxidation of cob(II)alamin bound to M. tuberculosis MCM” value in assay [2] is “prevented”. Moreover, the “fold higher kon of ADP versus ATP” value on human MCM•cob(II)alamin [3] (ADP vs ATP) is ~ 100 fold. Moreover, the “rate of ADP binding relative to oxidation of cob(II)alamin on MCM” value at human MCM•cob(II)alamin [3] (assuming a cellular ADP concentration of 6 mM) is on record as ~ 600 fold. The Kd at human MCM•cob(II)alamin [1] came out at 44 ± 4.2 µM.
On to `Nc1ncnc2c1ncn2[C@@H]1O[C@H](COP(=O)(O)OP(=O)(O)OP(=O)(O)O)[C@@H](O)[C@H]1O` [ATP, adenosine triphosphate], for which, on human ATR, the “AdoCbl released from ATR into solution” value was determined as 40%. Further, the Kd on human MCM•cob(II)alamin [1] was 30 ± 5 µM.
In the case of `CC(C)(COP(=O)(O)OP(=O)(O)OC[C@H]1O[C@@H](n2cnc3c(N)ncnc32)[C@H](O)[C@@H]1OP(=O)(O)O)[C@@H](O)C(=O)NCCC(=O)NCCS` [CoA, Coenzyme A], the “Rate of transfer (kobs)” value at human MCM, CblA and ATR worked out at 0.92 ± 0.06 min⁻¹. On human MCM•cob(II)alamin [1], the Kd was 118 ± 13 µM.
For the compound `O=P(O)(O)OP(=O)(O)OP(=O)(O)O` [PPPi, sodium triphosphate pentabasic], the Kd on ATR was < 400 nM.
`C/C1=C2/[N-][C@H]([C@H](CC(N)=O)[C@@]2(C)CCC(=O)NC[C@@H](C)OP(=O)([O-])O[C@H]2[C@@H](O)[C@@H](n3cnc4cc(C)c(C)cc43)O[C@@H]2CO)[C@]2(C)N=C(/C(C)=C3N=C(/C=C4N=C1[C@@H](CCC(N)=O)C\4(C)C)[C@@H](CCC(N)=O)[C@]\3(C)CC(N)=O)[C@@H](CCC(N)=O)[C@]2(C)CC(N)=O.[Co+2]` [cob(II)alamin]: at human MCM, the “kobs of oxidation of MCM-bound cob(II)alamin to H2OCbl” value stood at 0.08 min⁻¹.

These data come from article PMC10243129 (Proceedings of the National Academy of Sciences of the …, 2023).
